Data taken from ChEMBL document CHEMBL4680176, “Identification of DOT1L inhibitors by structure-based virtual screening adapted from a nucleoside-focused library” (Eur J Med Chem, 2020).
The source made the active and inactive calls. The rule behind the calls is not given here.

Legend:
[1] = molecular target: Histone-lysine N-methyltransferase EZH2 (Homo sapiens, UniProt Q15910); assay: Inhibition of recombinant human EZH2 using core histone as substrate by hotspot assay
[2] = test system: Bone marrow cell; assay: Induction of cell differentiation in mouse bone marrow cells transformed with MLL-AF9 assessed as change in morphology incubated for 6 days by Wright-Giemsa staining based inverted microscopy; type: functional; conditions: dose 1-30 µM, time 6.0 day
Summary of the method: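 Cells taken on day 6 of the proliferation culture (MLL-AF9 murine line, IMDM + 15% FBS + IL-3, re-dosed at each split, 0.3% DMSO). Cytospun onto slides, Wright-Giemsa stained, and imaged under bright field on an inverted microscope to assess morphology.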

[3] = molecular target: T1, Protein arginine N-methyltransferase 7 (Homo sapiens, UniProt Q9NVM4); assay: Inhibition of recombinant human PRMT7 using GST-GAR as substrate by hotspot assay
T1 sequence (Q9NVM4 whole entry): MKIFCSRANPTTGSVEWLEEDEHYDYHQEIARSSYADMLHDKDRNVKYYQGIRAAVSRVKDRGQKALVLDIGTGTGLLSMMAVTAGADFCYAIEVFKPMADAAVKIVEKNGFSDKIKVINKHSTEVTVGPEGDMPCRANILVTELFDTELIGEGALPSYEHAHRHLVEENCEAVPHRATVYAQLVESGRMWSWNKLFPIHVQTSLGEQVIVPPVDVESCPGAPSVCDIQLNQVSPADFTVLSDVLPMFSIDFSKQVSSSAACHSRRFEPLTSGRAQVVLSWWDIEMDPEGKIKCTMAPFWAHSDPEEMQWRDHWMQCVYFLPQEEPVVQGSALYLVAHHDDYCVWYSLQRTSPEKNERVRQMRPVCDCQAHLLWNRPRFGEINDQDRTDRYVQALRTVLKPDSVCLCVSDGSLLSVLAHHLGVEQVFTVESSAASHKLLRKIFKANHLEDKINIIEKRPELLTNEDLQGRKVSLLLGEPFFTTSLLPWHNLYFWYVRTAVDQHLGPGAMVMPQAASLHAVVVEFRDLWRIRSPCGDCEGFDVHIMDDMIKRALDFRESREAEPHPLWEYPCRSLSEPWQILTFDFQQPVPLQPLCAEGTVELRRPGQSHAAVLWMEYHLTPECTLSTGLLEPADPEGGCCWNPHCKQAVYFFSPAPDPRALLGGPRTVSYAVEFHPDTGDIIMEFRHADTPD

[4] = molecular target: T2, Histone H3 methyltransferase DOT1 variant d (Mus musculus) (UniProt Q679P4); assay: Inhibition of DOT1L in mouse bone marrow cell transformed with MLL-AF9 cells assessed as reduction in […] methylation at 1 to 30 uM measured after 6 days by Western blot analysis; type: cell-based; conditions: dose 1-30 µM, time 6.0 day
T2 sequence (whole entry): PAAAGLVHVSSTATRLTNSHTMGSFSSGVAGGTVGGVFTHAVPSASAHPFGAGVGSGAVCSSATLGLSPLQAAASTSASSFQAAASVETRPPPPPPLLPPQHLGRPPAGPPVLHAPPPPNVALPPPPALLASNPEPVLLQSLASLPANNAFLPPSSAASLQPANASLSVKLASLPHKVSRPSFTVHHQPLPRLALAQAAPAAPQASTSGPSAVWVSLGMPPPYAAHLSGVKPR

[5] = molecular target: T2, Histone H3 methyltransferase DOT1 variant d (Mus musculus); assay: Inhibition of DOT1L in mouse bone marrow cell transformed with MLL-AF9 cells assessed as reduction in H3K4me3 methylation at 1 to 30 uM measured after 6 days by Western blot analysis; type: cell-based; conditions: dose 1-30 µM, time 6.0 day
[6] = molecular target: T2, Histone H3 methyltransferase DOT1 variant d (Mus musculus); assay: Inhibition of DOT1L in mouse bone marrow cell transformed with MLL-AF9 cells assessed as reduction in H3K79 methylation measured after 9 days by Western blot analysis; type: cell-based; conditions: dose 1-30 µM, time 9.0 day
[7] = molecular target: T2, Histone H3 methyltransferase DOT1 variant d (Mus musculus); assay: Inhibition of DOT1L in mouse bone marrow cell transformed with MLL-AF9 cells assessed as reduction in H3K79 methylation at 30 uM measured after 9 days by Western blot analysis relative to control; type: cell-based; conditions: time 9.0 day
[8] = test system: Bone marrow cell; assay: Antiproliferative activity against mouse bone marrow cell transformed with MLL-AF9 assessed as reduction in cell growth measured after 9 days by hemocytometry; type: functional, cell-based; conditions: 216 h
[9] = molecular target: Protein arginine N-methyltransferase 5 (Homo sapiens, UniProt O14744); assay: Inhibition of recombinant human PRMT5 using histone H2A as substrate by hotspot assay; conditions: read-out: IC50
[10] = test system: Bone marrow cell; assay: Antiproliferative activity against mouse bone marrow cell transformed with MLL-AF9 assessed as reduction in cell growth at 30 uM measured after 11 days by hemocytometry relative to control; type: functional; conditions: 264 h, time 11 day
[11] = molecular target: Protein arginine N-methyltransferase 3 (Homo sapiens, UniProt O60678); assay: Inhibition of recombinant human PRMT3 using histone H4 as substrate by hotspot assay; conditions: read-out: IC50
[12] = molecular target: Histone-lysine N-methyltransferase, H3 lysine-79 specific (Homo sapiens, UniProt Q8TEK3); assay: Binding affinity to recombinant human N-terminal GST-tagged DOT1L (1 to 420 residues) expressed in Escherichia coli BL21 (DE3) assessed as increase in melting temperature incubated for 1 min by 1,8-ANS probe based thermal shift assay
Histone-lysine N-methyltransferase, H3 lysine-79 specific, sequence (Q8TEK3 whole entry, looked up, the tested form may be a part): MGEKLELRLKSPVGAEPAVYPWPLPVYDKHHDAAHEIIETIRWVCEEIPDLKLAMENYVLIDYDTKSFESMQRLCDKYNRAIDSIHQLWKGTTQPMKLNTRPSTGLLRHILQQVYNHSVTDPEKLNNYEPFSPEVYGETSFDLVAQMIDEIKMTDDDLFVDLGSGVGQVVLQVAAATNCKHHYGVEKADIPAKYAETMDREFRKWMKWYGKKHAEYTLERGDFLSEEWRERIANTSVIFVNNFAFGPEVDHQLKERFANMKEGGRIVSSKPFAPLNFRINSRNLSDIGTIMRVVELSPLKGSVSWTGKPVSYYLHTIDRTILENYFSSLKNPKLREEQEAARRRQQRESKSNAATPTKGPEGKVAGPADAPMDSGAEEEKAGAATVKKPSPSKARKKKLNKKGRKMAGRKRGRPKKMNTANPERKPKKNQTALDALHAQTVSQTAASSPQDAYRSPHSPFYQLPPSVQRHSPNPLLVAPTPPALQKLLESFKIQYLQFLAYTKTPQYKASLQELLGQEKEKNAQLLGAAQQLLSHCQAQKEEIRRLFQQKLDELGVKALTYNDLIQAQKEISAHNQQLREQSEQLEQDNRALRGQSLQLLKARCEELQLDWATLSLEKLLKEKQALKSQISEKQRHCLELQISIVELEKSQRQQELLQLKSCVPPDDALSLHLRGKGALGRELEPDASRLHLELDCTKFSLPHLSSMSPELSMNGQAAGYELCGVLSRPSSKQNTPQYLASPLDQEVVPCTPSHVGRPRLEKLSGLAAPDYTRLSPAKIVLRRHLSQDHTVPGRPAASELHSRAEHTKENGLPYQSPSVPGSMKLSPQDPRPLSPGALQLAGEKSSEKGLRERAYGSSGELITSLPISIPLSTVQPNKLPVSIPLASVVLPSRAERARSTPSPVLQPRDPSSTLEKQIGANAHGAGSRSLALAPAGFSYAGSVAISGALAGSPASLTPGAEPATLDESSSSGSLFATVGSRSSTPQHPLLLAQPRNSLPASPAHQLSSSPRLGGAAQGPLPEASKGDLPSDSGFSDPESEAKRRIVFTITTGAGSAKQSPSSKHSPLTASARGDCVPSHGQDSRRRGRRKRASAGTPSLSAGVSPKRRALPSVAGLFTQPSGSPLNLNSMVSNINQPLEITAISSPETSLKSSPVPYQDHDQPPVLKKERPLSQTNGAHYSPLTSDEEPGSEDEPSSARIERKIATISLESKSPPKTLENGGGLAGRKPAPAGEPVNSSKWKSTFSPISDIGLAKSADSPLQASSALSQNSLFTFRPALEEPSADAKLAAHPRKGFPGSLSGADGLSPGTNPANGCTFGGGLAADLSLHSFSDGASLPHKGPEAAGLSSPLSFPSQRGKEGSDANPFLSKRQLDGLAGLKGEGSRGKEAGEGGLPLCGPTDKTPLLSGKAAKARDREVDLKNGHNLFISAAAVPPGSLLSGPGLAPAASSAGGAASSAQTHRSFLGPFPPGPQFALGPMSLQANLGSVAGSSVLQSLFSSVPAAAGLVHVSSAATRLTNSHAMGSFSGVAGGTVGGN

Protein arginine N-methyltransferase 3, sequence (O60678 whole entry, the tested form may be a part): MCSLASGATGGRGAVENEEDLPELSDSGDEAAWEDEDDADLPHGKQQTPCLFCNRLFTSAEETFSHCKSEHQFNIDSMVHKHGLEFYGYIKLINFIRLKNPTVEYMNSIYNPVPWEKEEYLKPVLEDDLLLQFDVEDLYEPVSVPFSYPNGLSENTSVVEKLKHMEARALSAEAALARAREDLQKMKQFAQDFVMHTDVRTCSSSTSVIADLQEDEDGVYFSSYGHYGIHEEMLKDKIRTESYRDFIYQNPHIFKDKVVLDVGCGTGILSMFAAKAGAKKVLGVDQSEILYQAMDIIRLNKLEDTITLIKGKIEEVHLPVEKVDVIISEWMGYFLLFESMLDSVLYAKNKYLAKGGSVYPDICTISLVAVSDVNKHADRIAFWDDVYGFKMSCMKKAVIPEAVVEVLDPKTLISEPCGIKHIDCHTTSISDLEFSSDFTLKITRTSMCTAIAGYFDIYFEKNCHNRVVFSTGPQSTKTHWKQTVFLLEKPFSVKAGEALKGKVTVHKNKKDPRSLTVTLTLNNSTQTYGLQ
Protein arginine N-methyltransferase 5, sequence (O14744 whole entry): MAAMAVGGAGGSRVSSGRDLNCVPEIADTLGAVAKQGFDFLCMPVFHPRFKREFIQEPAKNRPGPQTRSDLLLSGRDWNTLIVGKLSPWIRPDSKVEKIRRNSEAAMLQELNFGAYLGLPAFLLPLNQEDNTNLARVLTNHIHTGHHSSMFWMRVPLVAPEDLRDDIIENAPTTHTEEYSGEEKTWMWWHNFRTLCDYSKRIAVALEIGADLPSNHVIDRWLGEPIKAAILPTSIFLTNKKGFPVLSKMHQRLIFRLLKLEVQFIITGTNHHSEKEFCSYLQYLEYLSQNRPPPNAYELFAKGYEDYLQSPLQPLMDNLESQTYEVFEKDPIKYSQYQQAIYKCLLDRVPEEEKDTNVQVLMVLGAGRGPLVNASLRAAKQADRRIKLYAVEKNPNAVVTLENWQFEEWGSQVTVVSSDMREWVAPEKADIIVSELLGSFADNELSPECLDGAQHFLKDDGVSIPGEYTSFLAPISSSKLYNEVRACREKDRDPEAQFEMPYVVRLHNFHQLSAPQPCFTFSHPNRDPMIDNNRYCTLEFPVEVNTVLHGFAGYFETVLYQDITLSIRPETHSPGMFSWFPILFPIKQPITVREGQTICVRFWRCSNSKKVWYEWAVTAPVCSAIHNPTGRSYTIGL
Histone-lysine N-methyltransferase EZH2, sequence (Q15910 whole entry): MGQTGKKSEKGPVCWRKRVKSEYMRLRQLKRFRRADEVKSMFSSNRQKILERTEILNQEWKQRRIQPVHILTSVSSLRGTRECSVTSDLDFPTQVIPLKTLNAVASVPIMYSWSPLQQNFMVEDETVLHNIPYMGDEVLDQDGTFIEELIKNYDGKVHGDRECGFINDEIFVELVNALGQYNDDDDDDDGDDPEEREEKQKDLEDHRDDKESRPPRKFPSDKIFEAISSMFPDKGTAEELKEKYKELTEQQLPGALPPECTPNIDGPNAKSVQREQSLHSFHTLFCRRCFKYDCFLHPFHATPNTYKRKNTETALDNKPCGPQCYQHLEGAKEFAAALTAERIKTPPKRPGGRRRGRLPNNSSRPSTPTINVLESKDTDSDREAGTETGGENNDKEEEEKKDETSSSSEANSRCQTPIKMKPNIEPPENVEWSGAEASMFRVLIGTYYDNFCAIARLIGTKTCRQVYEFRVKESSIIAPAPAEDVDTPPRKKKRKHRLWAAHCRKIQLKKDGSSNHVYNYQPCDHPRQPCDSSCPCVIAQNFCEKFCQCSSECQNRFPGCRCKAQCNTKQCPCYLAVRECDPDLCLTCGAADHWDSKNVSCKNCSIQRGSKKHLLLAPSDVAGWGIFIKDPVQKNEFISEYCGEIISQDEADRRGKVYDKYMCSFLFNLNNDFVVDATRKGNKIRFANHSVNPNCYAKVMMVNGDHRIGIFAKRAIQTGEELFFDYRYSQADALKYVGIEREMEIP

CC(C)(C)c1ccc(NC(=O)c2ncn(CC(=O)NCCn3ccc4c(N)ncnc43)n2)cc1
IC50 [1]: Not Active
Activity [2]: Dose-dependent effect
IC50 [3]: Not Active
inhibition [4]: inactive
inhibition [5]: inactive
inhibition [6]: Dose-dependent effect
inhibition [7]: 100%
IC50 [8]: 4.2 µM
IC50 [9]: 165 µM
inhibition at 30 µM [10]: 100%
IC50 [11]: 115 µM
Activity [12]: Dose-dependent effect
